# CHRM4 antagonist – CHRM4 antagonism in calcium assay; inhibition, % at 3 µM; P08173; 360,000 compounds, 0.73% hits; CHO-hM4 cells, ACh EC80, Fluo-8 calcium fluorescence; AID 624125;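 active means inhibition above its plate's cutoff, the mean inhibition of sample wells plus 3 SD, cut at about 27% in these data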;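 further: 0% = acetylcholine EC80 with DMSO and 100% = DMSO without agonist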
# Target sequence (P08173 whole entry, looked up): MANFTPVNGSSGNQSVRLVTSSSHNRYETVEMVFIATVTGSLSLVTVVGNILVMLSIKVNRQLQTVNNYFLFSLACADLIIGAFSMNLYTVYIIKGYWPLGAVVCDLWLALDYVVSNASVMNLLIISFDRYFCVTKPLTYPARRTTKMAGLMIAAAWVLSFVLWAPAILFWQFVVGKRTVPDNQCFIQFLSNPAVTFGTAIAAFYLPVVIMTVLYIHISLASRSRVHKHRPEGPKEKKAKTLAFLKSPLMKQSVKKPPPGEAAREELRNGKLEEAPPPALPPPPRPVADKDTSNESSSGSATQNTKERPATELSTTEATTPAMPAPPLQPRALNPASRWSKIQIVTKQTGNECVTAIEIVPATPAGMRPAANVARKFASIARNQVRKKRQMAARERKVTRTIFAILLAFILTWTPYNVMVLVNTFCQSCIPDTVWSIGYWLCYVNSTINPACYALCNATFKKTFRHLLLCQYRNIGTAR
# CHRM5 agonist – agonists of human muscarinic M5 receptor (CHRM5) | P08912 | CHO-K1 hM5 cells, Fluo-8 calcium fluorescence; 0% DMSO wells, 100% maximal acetylcholine response | activation, % at 3 µM | 360,000 compounds, 0.19% hits;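 active means activation above the run's mean over test compounds plus 3 SD, cut at about 23% in these data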;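 further: signal is peak over basal fluorescence ratio across the kinetic read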
# M4 PAM – CHRM4 positive allosteric modulation. P08173. CHO-K1 hM4/Gqi5, Fluo-8 calcium fluorescence, ACh EC20; 0% = ACh EC20, 100% = maximal ACh. activation, % at 3 µM. 360,000 compounds, 0.4% hits. AID 624126;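 active means activation above its plate's cutoff, the mean activation of sample wells plus 3 SD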
# M4 ag – CHRM4 agonism in calcium assay; AID 624127; P08173; 360,000 compounds, 0.14% hits; CHO-K1 hM4/Gqi5, Fluo-8 calcium fluorescence; vehicle 0%, full acetylcholine response 100%; activation, % at 3 µM;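 active means activation above the run mean over all test wells plus 3 SD, cut at about 32% in these data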;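 further: peak over basal fluorescence ratio per well then scaled between controls; 0% = DMSO wells and 100% = acetylcholine at EC100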
# M5 antag – blocks acetylcholine activation of human M5 receptor. P08912. CHO-hM5 cells, Fluo-8 calcium fluorescence, ACh EC80. inhibition, % at 3 µM. 360,000 compounds, 0.59% hits;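 active means inhibition above a per-plate cutoff, the mean of that plate's test compounds plus 3 SD, cut at about 27% in these data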;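 further: 0% = acetylcholine EC80 with DMSO and 100% = DMSO without agonist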
# M5 PAM – CHRM5 positive allosteric modulation | P08912 | CHO-K1 hM5, Fluo-8 calcium, ACh EC20 PAM; 0% = ACh EC20, 100% = ACh EC100 | activation, % at 3 µM | 360,000 compounds, 0.3% hits;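 active means activation above the run cutoff, the mean activation of all test compounds plus 3 SD, cut at about 18% in these data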
#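 Replicates: One well per compound, no replicates | System: Human M5 receptor in CHO-K1 cells | Benchmarks: Low control EC20 acetylcholine (0%), high control EC100 acetylcholine (100%) | Probe or stimulus: Acetylcholine, EC20 level | Times: Fluo-8 loading 80 min at 37 °C plus 30 min room temperature | Signal: Intracellular calcium via Fluo-8 fluorescence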
# Active calls of the source: *. An excerpt weighted towards active compounds, which were near 1.9% of everything screened.
SMILES,CHRM4 antagonist,CHRM5 agonist,M4 PAM,M4 ag,M5 antag,M5 PAM
CN(C)CCCN(C(=O)CCc1ccccc1)c1nc2ccc(Br)cc2s1,52.7*,-3.1,-27.5,33.8*,5.8,2.0
COC(=O)c1sccc1-n1cc2c(c1-c1ccccc1)c(=O)n(C)c(=O)n2C,4.7,-0.2,-4.2,1.3,0.7,-5.3
CN1CCN(CC#CC(C)(O)C2CC3C=CC2C3)CC1 (stereo not given),5.4,-7.6,1.3,0.3,-1.3,-3.1
COCC(=O)N(Cc1cc2cc(C)ccc2[nH]c1=O)c1ccccc1,-21.0,-0.1,23.2*,2.1,-1.6,6.2
Cc1cccc(NC(=O)COC(=O)c2cccc3c2C(=O)c2ccccc2C3=O)c1C,57.3*,-1.6,-31.8,-0.7,30.0*,-18.5
CC(=O)Nc1ccc(NC(=O)C(C)OC(=O)c2ccc3c(c2)OCCO3)cc1 (stereo not given),-7.8,-3.5,32.0*,0.8,2.9,4.3
O=[N+]([O-])c1cnc(Sc2ccncn2)c([N+](=O)[O-])c1,-7.9,2.6,-3.1,3.3,-4.4,-1.1
CN1CCC(=NNC(=O)C(=O)Nc2cccc(Br)c2)CC1,-2.5,0.7,0.1,1.3,32.4*,-15.4
CCOc1ccc(/C=C(\C#N)C(=O)Nc2cccnc2)cc1,3.2,-3.8,1.4,1.3,1.1,3.6
CC1(C(=O)NS(=O)(=O)c2ccc(C#N)cc2)CCN1C(=O)C1(c2ccccc2)CC1 (stereo not given),-4.3,1.6,0.9,0.8,9.5,-1.2
O=C(/C=C/c1cccc(F)c1)Nc1ccc(S(=O)(=O)N2CCOCC2)cc1,-15.1,-3.9,11.2,2.9,12.0,18.8*
O=C(Nc1cccc(C(F)(F)F)c1)C(=O)N1CCCCC1,5.2,1.0,7.9,0.2,-7.1,19.7*
CCc1nc2ccc(C(=O)NCc3ccc4c(c3)OCO4)cn2c1N(CCC(C)C)CCN(C)C,-2.3,-2.2,-4.9,1.3,-0.9,-1.1
Cc1csc(NC(=O)C2CCN(S(=O)(=O)c3ccc4c(c3)oc(=O)n4C)CC2)n1,-15.0,2.4,1.3,7.1,-0.4,-4.1
S=C(NCc1ccncc1)Nc1cccc(Cl)c1,-0.2,3.2,4.7,5.2,12.3,-3.9
O=C(Nc1ccc(N2CCOCC2)c(S(=O)(=O)Nc2ccccc2Cl)c1)c1ccccc1,11.9,-4.7,-8.9,12.4,13.0,-23.8
COc1ccc(CN2C[C@@H](CO)O[C@@H](n3cnc4c(N5CCOCC5)ncnc43)C2)cc1,-17.8,-0.5,11.2,2.0,4.5,0.7
Cc1ccc(-c2csc(N3CCC(NS(=O)(=O)c4ccc5c(c4)OCCO5)CC3)n2)cc1,21.3,3.8,-10.2,9.9,28.1*,-21.1
O=C(Nc1cccnc1Cl)C1CCCN(c2ncnc3c2nc2n3CCCCC2)C1 (stereo not given),-35.1,-5.4,17.7*,3.1,-15.4,3.6
CCCc1nn(-c2cc(Cl)ccc2OC)c2c1C(=O)CC(C)(C)C2,4.0,-5.4,-2.3,-2.5,-1.1,1.2
COC(=O)[C@]12CCCCC=C1N(Cc1cccc3ccccc13)C(=O)[C@H](CC(=O)NCc1cccc(C(F)(F)F)c1)C2,-11.3,1.7,3.1,-0.1,6.6,-5.6
CCOC(=O)/C(=C/c1ccc(Cl)cc1)NC(=O)c1ccco1,-12.3,-4.8,23.5*,1.6,-2.1,14.2
COC(=O)c1cc(Cl)nc2ccccc12,-5.8,3.2,11.1,1.1,-2.6,21.4*
Cc1ccc(NC(=O)c2cnccn2)cc1S(=O)(=O)N1CCCCCC1,-0.8,-2.1,3.0,0.8,28.1*,-3.9
COc1ccc(NC(=O)CSc2nnc(NC(=O)c3ccc(S(=O)(=O)N4CCOCC4)cc3)s2)cc1,22.9,7.4,5.1,0.8,15.5,23.0*
SMILES,CHRM4 antagonist,CHRM5 agonist,M4 PAM,M4 ag,M5 antag,M5 PAM
Nc1nc(-c2ccccn2)nc(N)c1Cc1c(F)cccc1Cl,-3.7,5.5,9.7,1.4,-3.2,18.7*
COc1ccc(CN(CCNC(=O)CCCCC(=O)NCCN(Cc2ccc(OC)cc2)C(C)C)C(C)C)cc1,82.3*,-21.1,-62.6,0.4,47.7*,-31.4
Cc1c(NS(=O)(=O)c2cccc(C(=O)N3CCC(C(N)=O)CC3)c2)c(=O)n(-c2ccccc2)n1C,-12.4,-0.3,32.2*,0.3,-2.8,8.1
O=C(/C(=C/c1ccc(Cl)cc1)c1nc2ccccc2[nH]1)c1cccs1,66.4*,-5.9,-16.2,3.7,19.7,-23.4
O=C(CSc1ccc(-c2ccccn2)nn1)c1ccc(F)cc1,7.1,4.0,12.2,4.1,31.5*,28.2*
Cc1nc2nc(SCC(=O)NCCCN3CCCCCC3)nn2c(C)c1Cc1ccccc1Cl,51.1*,-10.3,-11.5,1.7,-1.0,-12.8
O=c1[nH]c(C2CCN(S(=O)(=O)c3ccc4c(c3)OCCO4)CC2)nc2c1nnn2Cc1cccc(F)c1,79.2*,-4.4,-22.6,1.1,9.4,1.4
COc1cccc(OC)c1OCCCc1c(C)n[nH]c1C,4.5,0.8,29.1*,1.4,-10.7,2.5
COc1ccccc1NC(=O)Nc1ccnn1C1CCN(C(=O)C2CCOC2)CC1 (stereo not given),10.2,-0.2,-5.6,-0.7,-1.6,4.9
O=C(CCNc1ccc(Cc2ccncc2)cc1)c1cccc([N+](=O)[O-])c1,27.6*,-7.9,-19.4,3.1,21.6,-16.5
CC1=C(C(=O)N(C)C)CC(CC(=O)NCc2cccs2)C(=O)N1Cc1ccc(F)cc1 (stereo not given),-12.0,0.1,1.8,-0.5,-5.3,7.5
O=C(CC1C(=O)NCCN1CC1CCCCC1)NCc1ccc(F)cc1F (stereo not given),-10.3,-1.0,4.3,1.3,-7.2,11.8
O=C(Nc1cccc(Cl)c1)Nc1nnc(-c2ccncc2)s1,16.7,9.4,-12.4,15.4,31.9*,-18.2
O=C(CCc1ccccc1)NC(NC(=S)Nc1ccc(Br)cc1)C(Cl)(Cl)Cl (stereo not given),9.6,8.3,-5.3,17.2,25.1,-18.5
O=C(COc1ccc(Cl)cc1)Nc1ncc([N+](=O)[O-])s1,1.9,4.1,-6.0,13.2,31.0*,-19.6
O=[N+]([O-])c1cnc(Sc2ccncn2)s1,32.2*,1.1,-6.7,17.0,19.5,-6.6
CCC(C)Sc1cccc(-c2nc3cnccn3c2NC2CCCCC2)c1 (stereo not given),26.4*,3.8,-10.9,-2.1,7.3,4.2
Cc1ccc(S(=O)(=O)N(C)C[C@@H]2Oc3ncc(C#CCC(C)C)cc3C(=O)N([C@H](C)CO)C[C@H]2C)cc1,-2.3,-2.4,-2.8,-1.0,-12.8,-2.2
O=C(Nc1ccc(F)cc1)Nc1ccccc1F,-5.4,0.3,1.7,6.9,9.0,-10.4
O=C(O)CCCC(=O)N1CCCC1,-8.4,1.2,13.4,1.4,-16.2,20.6*
